MC4R barr agon: human MC4R agonism via beta-arrestin | P32245 | U2OS MC4R beta-arrestin complementation, luminescence; percent of melanotan II response, DMSO zero | activation, % at 8.9 µM | 360,000 tested, 0.98% active | AID 540308;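 active means activation above a per-plate cutoff, the mean activation of sample wells on that plate plus 3 SD, cut at about 8% in these data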
MsrA act: bovine methionine sulfoxide reductase A activation; purified bovine MsrA, absorbance read-out; 360,000 tested, 0.3% active; activation, % at 10.6 µM; in the data active means activation above about 7.5%
MsrA inhibitor: inhibits bovine methionine sulfoxide reductase A; 360,000 tested, 0.75% active; AID 651718; purified bovine MsrA, absorbance read-out; inhibition, % at 15.5 µM
MC4R antag cAMP: antagonists of human melanocortin 4 receptor (MC4R); MC4R-expressing cells, MTII-stimulated cAMP, LANCE TR-FRET; AID 540295; 360,000 tested, 0.48% active; P32245; inhibition, % at 6.5 µM;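 active means inhibition above its plate's cutoff, the mean of tested wells on that plate plus 3 SD, cut at about 29% in these data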
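material = U2OS cells stably expressing human melanocortin 4 receptor (MC4R) | also added = Melanotan II challenge | dosing = single nominal compound dose of 6.5 µM | detection = TR-FRET with Eu-cAMP and labeled anti-cAMP, 671 nm | replication = singlicate | timing = compound 30 min, challenge 1 h, detection 1 h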
cAMP nonselect: U2OS forskolin cAMP inhibition counter-screen; shares compounds with MC4R antag cAMP; parental U2OS, LANCE TR-FRET; inhibition, % at 6.5 µM; 1,600 tested, 26% active; AID 602193;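 active means mean inhibition over triplicates above the low-control well mean plus 3 SD, set per campaign, cut at about 13% in these data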;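 further: signal is single emission at 671 nm which falls as cellular cAMP rises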
MC4R cAMP antag: human MC4R cAMP antagonism confirmation. shares compounds with MC4R antag cAMP. MC4R-expressing cells, MTII-stimulated cAMP, TR-FRET. inhibition, % at 6.5 µM. 1,600 tested, 27% active; in the data active means inhibition above about 29%
MC4R barr ag: human MC4R beta-arrestin agonism confirmation | shares compounds with MC4R barr agon | U2OS MC4R beta-arrestin recruitment, luminescence; scaled DMSO 0%, Melanotan II 100% | activation, % at 8.9 µM | 2,400 tested, 31% active | AID 602192;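 active means mean activation across replicates above the hit cutoff set in the earlier primary screen, cut at about 8% in these data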
MOR DOR agonist: OPRM1-OPRD1 heterodimer agonism counter-screen. activation, % at 9.2 µM. 2,400 tested, 5.8% active. U2OS PathHunter beta-arrestin, beta-gal luminescence; percent of deltorphin B response, DMSO zero. shares compounds with MC4R barr agon;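 active means mean activation across replicates exceeds the hit threshold derived in the earlier primary screen, cut at about 18% in these data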
Target sequence (P35372 whole entry, looked up): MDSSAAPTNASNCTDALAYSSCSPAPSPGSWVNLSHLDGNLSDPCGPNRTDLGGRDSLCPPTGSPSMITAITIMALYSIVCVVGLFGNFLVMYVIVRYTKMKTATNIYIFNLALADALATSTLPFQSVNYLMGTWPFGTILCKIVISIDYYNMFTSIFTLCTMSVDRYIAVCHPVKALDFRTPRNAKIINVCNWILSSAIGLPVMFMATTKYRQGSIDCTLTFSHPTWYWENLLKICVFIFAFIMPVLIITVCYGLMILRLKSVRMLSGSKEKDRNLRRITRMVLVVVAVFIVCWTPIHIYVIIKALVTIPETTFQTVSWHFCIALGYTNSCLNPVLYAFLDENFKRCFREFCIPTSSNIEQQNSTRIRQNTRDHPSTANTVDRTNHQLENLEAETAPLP
Target sequence (P41143 whole entry, looked up): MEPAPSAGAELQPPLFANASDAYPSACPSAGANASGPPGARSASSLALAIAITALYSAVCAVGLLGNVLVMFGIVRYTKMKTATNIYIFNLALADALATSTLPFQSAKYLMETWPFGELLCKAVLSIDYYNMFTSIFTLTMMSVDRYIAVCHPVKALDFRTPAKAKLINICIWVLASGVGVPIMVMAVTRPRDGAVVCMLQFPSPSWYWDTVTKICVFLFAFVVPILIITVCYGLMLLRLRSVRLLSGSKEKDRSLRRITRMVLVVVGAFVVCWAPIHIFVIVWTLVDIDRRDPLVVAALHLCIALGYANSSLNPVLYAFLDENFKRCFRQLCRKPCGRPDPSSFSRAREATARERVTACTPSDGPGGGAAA
MsrA activ conf: confirmation of bovine methionine sulfoxide reductase A activators | shares compounds with MsrA act | purified bovine MsrA, absorbance read-out | activation, % at 10.6 µM | 1,000 tested, 12% active | AID 602270; in the data active means activation above about 4%;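 further: enzyme coupled to thioredoxin and thioredoxin reductase with NADPH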
MsrA inh confirm: confirmation of bovine MsrA inhibitors; shares compounds with MsrA inhibitor; purified bovine MsrA, absorbance read-out; inhibition, % at 15.5 µM; 2,300 tested, 41% active; AID 651822;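 further: coupled to thioredoxin reductase with NADPH and selenocystamine and DMSO as substrate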
Large screens that a line does not name were inactive (follow-up assays come after a bar, where shown). This is a sample that favours compounds with a hit; in the whole collection about 2.3% have one here. Unless noted, no stated cut-off is given here; in the data, active means inhibition above about 4.5%; inactive means the rest.

NC(N)=N/N=C/c1cn(-c2ccccc2)nc1-c1cccs1	MC4R barr agon 12 | MC4R barr ag 19 | MOR DOR agonist 24
Nc1ncnc2c1ccn2[C@@H]1O[C@H](CO)[C@@H](O)[C@H]1O	MC4R antag cAMP 45 | cAMP nonselect 94 | MC4R cAMP antag 78
N#Cc1ncc(N=Cc2ccc(N(CCCl)CCCl)cc2)s1	MsrA inhibitor 5.0 | MsrA inh confirm 6.2
N[C@@H](Cc1c[nH]c2ccccc12)c1nnc(SCc2ccc(Cl)cc2)o1	MC4R barr agon 10 | MC4R barr ag inactive | MOR DOR agonist inactive
O=c1c2ccccc2nc(-c2cccs2)n1-c1ccccc1	none
ClCCN(CCCl)c1ccc(C=NNc2ncccn2)cc1	MsrA inhibitor 6.2 | MsrA inh confirm 7.4
NC(=S)c1cn(C2OC(CO)C(O)C2O)c2ncnc(N)c12 (centres undefined)	MC4R antag cAMP 31 | cAMP nonselect inactive | MC4R cAMP antag inactive
CCCCCCCCC(=O)NCc1ccc(O)c(OC)c1	none
CCOCCN1CCC(OC(C)=O)C(C)C1 (centres undefined)	none
C[CH2][Hg][S]c1ccccc1C(=O)O	MC4R antag cAMP 95 | cAMP nonselect 40 | MC4R cAMP antag 91
Cc1c(NC(NC(=O)CF)C(Cl)(Cl)Cl)c(=O)n(-c2ccccc2)n1C (centres undefined)	none
CCOP(=O)(OCC)OCC	none
CC12CC[C@H]3[C@@H](CCC4(O)C[C@H](O)CCC34/C=N/NC(=O)c3ccccc3O)C1(O)CCC2C1=CC(=O)OC1 (some centres undefined)	MC4R antag cAMP 29 | cAMP nonselect inactive | MC4R cAMP antag inactive
COc1ccccc1N1CCN(C2CCCN(C(=O)COc3ccccc3Cl)C2)CC1 (centres undefined)	none
N[C@@H](Cc1c[nH]c2ccccc12)c1nnc(SCc2ccccc2)o1	none
COc1cc2c(c(OC)c1O)-c1ccc(OC)c(=O)cc1C(NC(=O)C(F)(F)F)CC2 (centres undefined)	none
COC(=O)C1=C(c2c(C)noc2C)C[C@@H]2CC[C@H]1N2C(=O)NCc1ccc(F)cc1	none
COc1ccccc1N1C(=O)NC(=O)/C(=C\c2cnn(-c3ccccc3)c2)C1=O	MC4R antag cAMP 30 | cAMP nonselect inactive | MC4R cAMP antag inactive
C#C[C@]1(O)CCC2C3C(=O)C=C4C=CCC[C@]4(C)C3CC[C@@]21C (some centres undefined)	none
O=C(CCN1CCOCC1)NCC(=O)Nc1ccc(Br)cc1C(=O)c1ccccc1	MsrA act 7.8 | MsrA activ conf inactive
CSc1nc2ccccc2c(=O)n1-c1cccnc1	none
CCOc1cc(CNCCc2c[nH]c3ccccc23)cc(Cl)c1OCC	MC4R barr agon 15 | MC4R barr ag 17 | MOR DOR agonist inactive
CC12CCC3C(CC=C4CC(O)CCC43C)C1C/C(=C\c1ccccc1F)C2=O (centres undefined)	MC4R barr agon 27 | MC4R barr ag 25 | MOR DOR agonist inactive
Cc1ccccc1CN1Cc2cnnn2-c2ccccc2C1C#N (centres undefined)	MC4R antag cAMP 37 | cAMP nonselect inactive | MC4R cAMP antag 45
CC(C)n1c(=O)c(C=Nc2ccc(F)cc2)c(O)n(Cc2ccco2)c1=O	MsrA inhibitor 5.7 | MsrA inh confirm inactive
CCCCC1(CCCC)C(=O)NC(=Nc2cccc(C)c2)NC1=O	none
CCOc1c(Cl)cc(CNCCc2c[nH]c3ccccc23)cc1OC	none
CN1CCN(c2nc(N(C)C)oc(=O)c2C#N)CC1	none
CCOC(=O)c1cc(C(O)(C(=O)OC)C(F)(F)F)c(/N=C/N(C)C)o1 (centres undefined)	MsrA inhibitor 6.8 | MsrA inh confirm inactive
CC[n+]1c(-c2ccccc2)c2cc(N)ccc2c2ccc(N)cc21	MsrA act 9.2, MsrA inhibitor 44 | MsrA activ conf inactive | MsrA inh confirm 49
C/C(=N\Nc1cccc2ccccc12)c1c(O)n(Cc2ccccc2)c(=O)[nH]c1=O	MC4R antag cAMP 29 | cAMP nonselect inactive | MC4R cAMP antag inactive
COc1ccc(CCn2c(O)c(C=NCCCO)c(=O)[nH]c2=O)cc1OC	none
O=C(Nc1nc(-c2ccccc2)c(-c2ccccc2)s1)c1ccc(S(=O)(=O)N(CCCl)CCCl)cc1	none
CC(C)n1c(=O)c(C=Nc2ccc(Cl)cc2)c(O)n(Cc2ccco2)c1=O	none (no result: MC4R barr agon, MsrA act, MC4R antag cAMP)
Nc1cccc(SC2CC(=O)N(c3ccc(Cl)cc3C(=O)c3ccccc3)C2=O)c1 (centres undefined)	MC4R barr agon 9.7 | MC4R barr ag inactive | MOR DOR agonist inactive
CC(C)COC(=O)c1ccccc1C(=O)OCC(C)C	none
COc1ccc(OC)c(C2=NOC(C(=O)N3CCC4(CC3)OCCO4)C2)c1 (centres undefined)	none
COC(=O)C(O)(c1c[nH]c2ccccc12)C(F)(F)F (centres undefined)	none
O=C(NN=Cc1ccc(N(CCCl)CCCl)cc1)C(=O)c1c[nH]c2ccccc12	MsrA inhibitor 6.0, MC4R antag cAMP 31 | cAMP nonselect inactive | MC4R cAMP antag inactive | MsrA inh confirm inactive
CCOP(=O)(CCP(=O)(OCC)OCC)OCC.C[CH2][Sn]([Cl])([Cl])[CH2]C	MsrA inhibitor 56, MC4R antag cAMP 70 | cAMP nonselect inactive | MC4R cAMP antag 29 | MsrA inh confirm 51
CCn1nc(/C=C/c2ccccc2)nc2c(=O)n(C)c(=O)nc1-2	MsrA inhibitor 5.3 | MsrA inh confirm 4.6
CCN(CC)c1ccc(N=Cc2c(O)[nH]c(=O)[nH]c2=O)cc1	none
COc1cc2c(c(OC)c1OC)-c1ccc(C(=O)O)cc1[C@@H](NC(C)=O)CC2	MsrA act 19 | MsrA activ conf inactive
Clc1ccc(C[n+]2c(-c3ccccc3)cc(-c3ccccc3)cc2-c2ccccc2)cc1	MC4R barr agon 16 | MC4R barr ag 20 | MOR DOR agonist inactive
C=CCn1c(O)c(C(C)=Nc2ccc(N(CC)CC)cc2)c(=O)[nH]c1=O	none
C=C1C(C)C2C(Cc3ccccc3)NC(=O)C23OC(=O)/C=C/C(O)CCCC(C)C/C=C/C3C1O (centres undefined)	MC4R antag cAMP 36 | cAMP nonselect inactive | MC4R cAMP antag inactive
